Assay results as given in ChEMBL document CHEMBL1155579, “Known and novel terpenes from Buddleja globosa displaying selective antifungal activity against dermatophytes” (2000).
≈ marks a conversion by molar mass, not a printed value. Calls of active or inactive are those of the source. The rule behind the calls is not given here.

What was measured:
[1] = system: Scopulariopsis brevicaulis; assay: Antifungal activity against Scopulariopsis brevicaulis at 1000 ug/ml after 24 hrs
Trichophyton rubrum = assay: Antifungal activity against Trichophyton rubrum after 24 hrs
Epidermophyton floccosum = assay: Antifungal activity against Epidermophyton floccosum after 24 hrs; type: functional
Saccharomyces cerevisiae = assay: Antifungal activity against Saccharomyces cerevisiae NCIMB 080178 at 1000 ug/ml after 24 hrs; type: functional, organism-based
Procedure, shortened: (§1)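 Agar dilution in 96-well plates. Samples in DMSO, made up with sterile water, 1:2 serially diluted over six steps, then mixed with an equal volume of molten double-strength Sabouraud dextrose agar (200 µL per well). Yeasts were grown on SDA at 30 °C for 24 h and harvested in PBS. 100 µL inoculum (10⁵ CFU) was added per well and incubated at 30 °C for 24 h. Miconazole was the positive control.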

Aspergillus niger = assay: Antifungal activity against Aspergillus niger ATCC 16404 at 1000 ug/ml after 24 hrs; type: functional, organism-based
Candida albicans = assay: Antifungal activity against Candida albicans ATCC 10234 at 1000 ug/ml after 24 hrs; type: functional, organism-based
Procedure, shortened: as §1

Penicillium chrysogenum = assay: Antifungal activity against Penicillium notatum ATCC 11654 at 1000 ug/ml after 24 hrs; type: functional, organism-based
[2] = system: Neoscytalidium dimidiatum; assay: Antifungal activity against Scytalidium dimidiatum at 1000 ug/ml after 24 hrs; type: functional, organism-based
[3] = system: Trichophyton interdigitale; assay: Antifungal activity against Trichophyton interdigitale EL 5171 after 24 hrs; type: functional

Row | SMILES | Activity [1] | MIC (Trichophyton rubrum) [µM] | MIC (Epidermophyton floccosum) [µM] | Activity (Saccharomyces cerevisiae) | Activity (Aspergillus niger) | Activity (Candida albicans) | Activity (Penicillium chrysogenum) | Activity [2] | MIC [3] [µM]
1 | C=C1CC/C=C(\C)C(=O)[C@H](OC(C)=O)[C@@H]2[C@@H]1CC2(C)C [BUDDLEDIN A] | inactive | 43 (≈ 11.9 µg/mL) | 43 (≈ 11.9 µg/mL) | inactive | inactive | inactive | inactive | inactive | 43 (≈ 11.9 µg/mL)
2 | C=C1CC/C=C(\C)C(=O)[C@H](O)[C@@H]2[C@@H]1CC2(C)C [BUDDLEDIN B] | inactive | 51 (≈ 12 µg/mL) | 51 (≈ 12 µg/mL) | inactive | inactive | inactive | inactive | inactive | 51 (≈ 12 µg/mL)
3 | CC(C)C1=CC=C2C(=C(O)C[C@H]3C(C)(C)CCC[C@]23C)C1=O [BUDDLEJONE] | inactive | 2500 (≈ 751 µg/mL) | 2500 (≈ 751 µg/mL) | inactive | inactive | inactive | inactive | inactive | 2500 (≈ 751 µg/mL)
4 | CC(C)C1=CC=C2C(=CC[C@H]3C(C)(C)CCC[C@]23C)C1=O [DEOXYBUDDLEJONE] | inactive | 2640 (≈ 751 µg/mL) | 2640 (≈ 751 µg/mL) | inactive | inactive | inactive | inactive | inactive | 2640 (≈ 751 µg/mL)
5 | CC(C)[C@]1(O)C(=O)C=C2[C@@]3(CC[C@H]4C(C)(C)CCC[C@]24C)[C@@H]2C(=O)[C@@](O)(C(C)C)[C@@H](C4=C2[C@@]2(C)CCCC(C)(C)[C@@H]2CC4)[C@H]31 [MAYTENONE] | inactive | 625 (≈ 378 µg/mL) | 625 (≈ 378 µg/mL) | inactive | inactive | inactive | inactive | inactive | 625 (≈ 378 µg/mL)
6 | Clc1ccc(COC(Cn2ccnc2)c2ccc(Cl)cc2Cl)c(Cl)c1 (centres undefined) [MICONAZOLE] | inactive | 5 (≈ 2.08 µg/mL) | 5 (≈ 2.08 µg/mL) | inactive | inactive | inactive | inactive | inactive | 5 (≈ 2.08 µg/mL)
